Results on 24 molecules are retold here after ChEMBL document CHEMBL5032505, “Design, Synthesis, and Activity Evaluation of Stereoconfigured Tartarate Derivatives as Potential Anti-inflammatory Agents In Vitro and In Vivo” (J Med Chem, 2021).

Molecules are shown by their SMILES. The source made the active and inactive calls. The rule behind the calls is not given here.

Test [1] is described as follows: Inhibition of soybean LOX using arachidonic acid as substrate incubated for 5 mins. The arrangement: species or system Glycine max. Put shortly: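 Soybean lipoxygenase in assay buffer, compounds at 10⁻⁴–10⁻⁸ M from DMSO stocks, triplicate. Reaction started with arachidonic acid and shaken 5 min. Chromogen added, shaken 5 min more, absorbance read at 490 nm. Blanks were buffer + AA. % inhibition computed with chromogen extinction coefficient 9.47 mM⁻¹.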

The target in test [2] is T1, Prostaglandin G/H synthase 1 (Ovis aries, UniProt P05979).
T1 sequence (P05979 whole entry): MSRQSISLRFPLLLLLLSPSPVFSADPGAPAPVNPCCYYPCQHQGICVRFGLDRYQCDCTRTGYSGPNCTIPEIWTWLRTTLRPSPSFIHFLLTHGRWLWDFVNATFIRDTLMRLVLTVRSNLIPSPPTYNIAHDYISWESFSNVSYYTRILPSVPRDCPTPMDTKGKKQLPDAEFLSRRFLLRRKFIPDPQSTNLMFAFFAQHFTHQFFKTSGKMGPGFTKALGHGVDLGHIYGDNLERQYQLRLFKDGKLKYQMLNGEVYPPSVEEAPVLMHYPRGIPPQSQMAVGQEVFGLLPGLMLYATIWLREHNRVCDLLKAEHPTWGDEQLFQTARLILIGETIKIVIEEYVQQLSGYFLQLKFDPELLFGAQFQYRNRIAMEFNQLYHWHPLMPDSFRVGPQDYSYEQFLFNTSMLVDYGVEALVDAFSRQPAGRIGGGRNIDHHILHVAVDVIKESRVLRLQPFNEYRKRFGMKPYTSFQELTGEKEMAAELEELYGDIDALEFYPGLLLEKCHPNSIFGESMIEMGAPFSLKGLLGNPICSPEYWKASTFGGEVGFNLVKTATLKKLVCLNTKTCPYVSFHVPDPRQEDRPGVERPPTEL
Briefly: Inhibition of ovine COX-1 using arachidonic acid as substrate preincubated for 10 mins followed by substrate addition and measured after 2 mins by EIA. In outline:
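COX-1 EIA run at 10⁻⁴–10⁻⁸ M in triplicate. Enzyme with heme in reaction buffer plus inhibitor, incubated 10 min at 37 °C. Boiled (3 min) enzyme served as background. Prostaglandin output quantified to give IC50.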

Test [3] deals with Mus musculus. Briefly: Analgesic activity in Swiss albino mouse assessed as inhibition of acetic acid-induced writhing at 5 mg/kg, ip administered 30 mins prior to acetic acid challenge and measured after 30 mins relative to control. The test is classed as functional. Put shortly:
(§1)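 Mice pretreated i.p. with indomethacin (10 mg/kg) or test compound (5 mg/kg) 30 min before 0.6% v/v acetic acid injection. Control group also received acetic acid. Animals placed in a transparent box and abdominal writhings counted for 30 min. Six animals per group, one-way ANOVA with Tukey's test, mean ± SEM.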
On the technique in general: An intraperitoneal irritant provokes the stretching counted in writhing tests.

The test system of test [4] is Mus musculus. Put plainly: Antiinflammatory activity in Swiss albino mouse model of carrageenan-induced paw edema assessed as reduction in paw thickness at 5 mg/kg, administered 30 mins prior to carrageenan challenge and measured upto 360 mins relative to control. The test is classed as functional. The arrangement: scale not given: the % may be the effect or the level left. To be noted: time 390 min, 6.5 h. Put shortly:
(§2)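 100 μL freshly prepared 1% carrageenan injected into the subplantar hind paw, with indomethacin (10 mg/kg) or test compound given 30 min before. Dose–response arm used 0.5, 2.5, 5, 10, 20 mg/kg. Six animals per group. Paw thickness (mm) read at 15, 30, 60, 120, 180, 240, 300, 360 min. Result expressed as % decrease versus control.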
On the technique in general: Carrageenan injected into the paw causes an acute inflammation.

In test [5] the target is Prostaglandin G/H synthase 1 (Homo sapiens) (UniProt P23219). Put plainly: Inhibition of COX1 in human whole blood assessed as reduction in calcium ionophore-stimulated TXB2 production by ELISA. The test is classed as tissue-based. On the technique in general: In an ELISA, binding on a coated surface is turned into a signal by an enzyme label.
The test system of test [6] is Mus musculus. Briefly: Analgesic activity in Swiss albino mouse assessed as inhibition of acetic acid-induced writhing at 10 mg/kg, ip administered 30 mins prior to acetic acid challenge and measured after 30 mins relative to control. As to conditions: time 60 min, 1 h. On the set-up: scale not given: the % may be the effect or the level left. The test is classed as functional. In outline:
as §1

The test system of test [7] is Mus musculus. Put plainly: Antiinflammatory activity in Swiss albino mouse model of carrageenan-induced paw edema assessed as reduction in paw thickness at 10 mg/kg, administered 30 mins prior to carrageenan challenge and measured upto 360 mins. The test is classed as functional. The arrangement: scale not given: the % may be the effect or the level left. As to conditions: time 390 min, 6.5 h. In outline: as §2

Prostaglandin G/H synthase 1 (Homo sapiens), sequence (P23219 whole entry): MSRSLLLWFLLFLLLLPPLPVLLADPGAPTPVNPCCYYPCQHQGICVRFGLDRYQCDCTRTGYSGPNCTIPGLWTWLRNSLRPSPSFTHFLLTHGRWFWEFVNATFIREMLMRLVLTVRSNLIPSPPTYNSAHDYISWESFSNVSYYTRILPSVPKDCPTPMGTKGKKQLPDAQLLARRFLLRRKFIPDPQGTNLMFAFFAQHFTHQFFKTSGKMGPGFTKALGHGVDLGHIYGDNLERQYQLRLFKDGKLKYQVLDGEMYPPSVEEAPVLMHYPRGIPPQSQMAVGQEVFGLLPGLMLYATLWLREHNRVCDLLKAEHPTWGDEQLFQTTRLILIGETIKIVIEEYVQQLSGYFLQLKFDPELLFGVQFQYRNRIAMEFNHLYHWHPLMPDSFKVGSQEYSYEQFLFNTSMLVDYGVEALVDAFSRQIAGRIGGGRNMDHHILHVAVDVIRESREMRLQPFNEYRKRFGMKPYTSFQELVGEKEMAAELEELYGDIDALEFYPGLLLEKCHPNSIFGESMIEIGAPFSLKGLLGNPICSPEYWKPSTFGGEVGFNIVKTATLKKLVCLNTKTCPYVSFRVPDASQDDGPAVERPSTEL

Usually IC50 stands for the midpoint of a concentration-inhibition curve. `CCOC(=O)[C@H](O)[C@@H](OCc1cnnn1[C@@H](Cc1ccc(O)cc1)C(=O)OC)C(=O)OCC`: the 50% inhibitory concentration (IC50) in test [1] stood at 12000 nM; in test [2] it was 80 µM.

For the molecule `COC(=O)[C@H](Cc1ccc(O)cc1)n1nncc1COc1ccc2ccccc2c1-c1c(OCc2cnnn2[C@@H](Cc2ccc(O)cc2)C(=O)OC)ccc2ccccc12`, the IC50 in test [1] was 600 nM; in test [2], over 10 µM. Further, the outcome with Mus musculus [3] (time 60.0 min) was inactive.

With `CCOC(=O)[C@H](OCc1cnnn1[C@@H](Cc1ccccc1)C(=O)OC)[C@@H](OCc1cnnn1[C@@H](Cc1ccccc1)C(=O)OC)C(=O)OCC`, the IC50 in test [1] was determined as 90 nM; in test [2], 90 µM.

In the case of `O=C1NC(=O)C(=Cc2cn(C[C@H](O)COc3cc(O)c4c(=O)cc(-c5ccccc5)oc4c3)c3ccccc23)C(=O)N1`, the IC50 in test [1] turned out to be 1.5 nM; in test [2] it was 0.34 µM.

Turning to `CCOC(=O)[C@H](OCc1cnnn1[C@@H](CO)C(=O)OC)[C@@H](OCc1cnnn1[C@@H](CO)C(=O)OC)C(=O)OCC`, the IC50 in test [1] amounted to 1300 nM; in test [2] it was 54 µM. Further, the result in the test on Mus musculus [3] (time 60.0 min) was Active.

On to `CCOC(=O)[C@H](O)[C@@H](OCc1cnnn1[C@@H](CO)C(=O)OC)C(=O)OCC`, for which the IC50 turned out to be 14000 nM in test [1] and 110 µM in test [2].

For `CCOC(=O)Cn1nncc1CO[C@@H](C(=O)OCC)[C@@H](OCc1cnnn1CC(=O)OCC)C(=O)OCC`, the figures for the half-maximal inhibitory concentration (IC50) in test [1] and in test [2] were 300 nM and 60 µM, respectively. In addition, in the test on Mus musculus [3] (time 60.0 min), the outcome was Active.

Take `COc1cc(-c2cc(C(=O)CCCOc3ccc4ccc(=O)oc4c3)nn2-c2ccccc2)cc(OC)c1OC`: the IC50 in test [1] turned out to be 870 nM; in test [2], 53.1 µM.

As for `CCOC(=O)Cn1nncc1COc1ccc2ccccc2c1-c1c(OCc2cnnn2CC(=O)OCC)ccc2ccccc12`, the results for the IC50 in test [1] and in test [2] were 11000 nM and 70 µM, respectively.

As to `CCOC(=O)[C@H](O)[C@@H](OCc1cnnn1[C@@H](Cc1ccccc1)C(=O)OC)C(=O)OCC`, the concentration for half-maximal inhibition (IC50) in test [1] was 8000 nM; in test [2], 55 µM.

As to `COC(=O)[C@H](CO)n1nncc1COc1ccc2ccccc2c1-c1c(OCc2cnnn2[C@@H](CO)C(=O)OC)ccc2ccccc12`, the IC50 in test [1] turned out to be 6000 nM; in test [2] it was 86 µM.

As to `CCOC(=O)[C@H](OCc1cnnn1[C@H](Cc1ccc(O)cc1)C(=O)OC)[C@@H](OCc1cnnn1[C@@H](Cc1ccc(O)cc1)C(=O)OC)C(=O)OCC`, the results for the IC50 in test [1] and in test [2] were 140 nM and over 10 µM, respectively.

Turning to `CCOC(=O)[C@H](OCc1cnnn1[C@@H](Cc1c[nH]c2ccccc12)C(=O)OC)[C@@H](OCc1cnnn1[C@@H](Cc1c[nH]c2ccccc12)C(=O)OC)C(=O)OCC`, the half-inhibitory concentration (IC50) in test [1] is 450 nM; in test [2] it was over 10 µM. For the same molecule, the result in the test on Mus musculus [3] (time 60.0 min) was inactive.

In test [1], `CC(c1cc2ccccc2s1)N(O)C(N)=O` (configuration not stated) [ZILEUTON] had an IC50 of 300 nM.

`COc1ccc(-n2nc(CCC(=O)N(C)O)cc2-c2ccc(Cl)cc2)cc1` [TEPOXALIN] came in with a 50% inhibitory concentration (IC50) in test [1] of 150 nM.

Turning to `O=C(O)[C@H](OCc1cnnn1[C@@H](Cc1ccccc1)C(=O)O)[C@@H](OCc1cnnn1[C@@H](Cc1ccccc1)C(=O)O)C(=O)O`, the half-inhibitory concentration (IC50) in test [1] is 500 nM. The result in the test on Mus musculus [3] (time 60.0 min) was inactive.

With `Cc1ccc(-c2cc(C(F)(F)F)nn2-c2ccc(S(N)(=O)=O)cc2)cc1` [CELECOXIB], the Activity was found to be 62% with Mus musculus [3] (time 60 min, 1 h) and 33% with Mus musculus [4].

Take `CCOC(=O)Cn1nncc1CO[C@@H](C(=O)OCC)[C@@H](O)C(=O)OCC`: the IC50 came to 6000 nM in test [1] and 95 µM in test [2].

On to `CC1(C)Cc2c(-c3ccccc3)c(-c3ccc(Cl)cc3)c(CC(=O)O)n2C1` [LICOFELONE], for which the results for the half-maximal inhibitory concentration (IC50) in test [1] and in test [2] were 180 nM and 0.21 µM, respectively.

As to `COC(=O)[C@H](Cc1ccccc1)n1nncc1COc1ccc2ccccc2c1-c1c(OCc2cnnn2[C@@H](Cc2ccccc2)C(=O)OC)ccc2ccccc12`, the half-inhibitory concentration (IC50) in test [1] came to 3000 nM; in test [2], 150 µM.

`CCOC(=O)[C@H](OCc1cnnn1[C@@H](Cc1ccc(O)cc1)C(=O)OC)[C@@H](OCc1cnnn1[C@@H](Cc1ccc(O)cc1)C(=O)OC)C(=O)OCC`: the IC50 is 150 nM in test [1] and over 10 µM in test [2]. In addition, in the test with Mus musculus [3] (time 60.0 min), the outcome was inactive.

Consider `COc1ccc2c(c1)c(CC(=O)O)c(C)n2C(=O)c1ccc(Cl)cc1` [INDOMETHACIN], for which the Activity in test [5] was 0.9 ng/mL; in the test on Mus musculus [6], 55%; in the test with Mus musculus [7] it was 30%.

As for `COC(=O)[C@H](Cc1c[nH]c2ccccc12)n1nncc1COc1ccc2ccccc2c1-c1c(OCc2cnnn2[C@@H](Cc2c[nH]c3ccccc23)C(=O)OC)ccc2ccccc12`, the concentration for half-maximal inhibition (IC50) amounted to 1000 nM in test [1] and 90 µM in test [2].

Regarding `Cc1ccc(S(=O)(=O)n2cc(C(=O)C(=O)N[C@H](C(=O)NCC(=O)O)c3c[nH]c4ccccc34)c3ccccc32)cc1`, the values for the 50% inhibitory concentration (IC50) in test [1] and in test [2] were 80 nM and 12.9 µM, respectively.
